Test results reported in publication PMC7114206 (Antiviral Research, 2008).
Converted amounts (≈) assume the structure as drawn. “And” between values parts separate entries of the source, which are not always exact repeats. Equal entries are not always repeated. Where two headings read alike, the source gives them in different places.

What was measured:
[1] = tested on: porcine epidemic diarrhea virus; assay: Antiviral activity against PEDV, CPE reduction by SRB method in Vero cells; assay type: cell-based, porcine epidemic diarrhea virus (PEDV CV 777)
[2] = Cytotoxicity SRB assay in Vero cells; assay type: cell-based, african green monkey; conditions: african green monkey, CC50, concentration required to reduce cell growth by 50%, 48 h
Outline: (§1)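 Vero cells seeded at 2 × 10^4/well and grown 1 day, then given medium with serially diluted test compound for 48 h. After PBS wash, cells fixed with cold 70% acetone (30 min, −20 °C), dried and stained 30 min with 0.4% SRB in 1% acetic acid. Dye solubilised in 10 mM Tris and read at A540 (ref 620 nm). CC50 read graphically from % of control curves.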

[3] = tested on: Vero cells; assay: Cytotoxicity SRB assay in Vero cells; assay type: cell-based, african green monkey
Outline: as §1

[4] = tested on: PEDV; assay: Time-of-addition effect on PEDV replication in Vero cells; assay type: cell-based, porcine epidemic diarrhea virus
Outline: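 Vero cells seeded at 2 × 10^4/well and grown 1 day, then PBS-washed. […] After 2 days, SRB CPE-reduction read-out expressed as inhibition rate; mean ± S.D. of three independent experiments.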

[5] = tested on: membrane (M) gene of PEDV; assay: RT-PCR analysis of PEDV replication; assay type: cell-based, porcine epidemic diarrhea virus; conditions: 10 μg/mL; RNA extracted 24 and 48 h after infection
[6] = tested on: TGEV; assay: Antiviral activity against TGEV in ST cells; assay type: cell-based, transmissible gastroenteritis virus
[7] = tested on: ST cells; assay: Cytotoxicity SRB assay in ST cells; assay type: cell-based, pig; conditions: for Cytotoxicity: highest concentrations tested
Outline: (§2)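 ST pig testis cells kept in MEM with 10% FBS and 0.01% antibiotic-antimycotic. SRB staining gives cell growth. CC50 is the concentration reducing cell growth by 50%, in μg/mL. Values are means of three independent experiments run in triplicate ± S.D.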

[8] = tested on: PRCV; assay: Antiviral activity against PRCV in ST cells; assay type: cell-based, porcine respiratory coronavirus
Outline: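 PRCV (ATCC VR-2384) grown on ST pig testis cells kept in MEM with 10% FBS and 0.01% antibiotic-antimycotic. Read-out is SRB-based reduction of virus-induced CPE. IC50 is the concentration giving 50% inhibition of CPE, in μg/mL. TI = CC50/IC50. Values are means of three independent experiments run in triplicate ± S.D.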

[9] = Cytotoxicity SRB assay in ST cells; assay type: cell-based, pig; conditions: pig
Outline: as §2

[10] = interferon-α in units, listed as interferon-α

O=c1cc(-c2ccc(O)cc2)oc2cc(O)cc(O)c12 [Apigenin]
IC50, concentration required to inhibit virus-induced CPE by 50% ([1]; SRB, 2 days): 0.1 ± 0.1 µg/mL (≈ 0.37 µM) | IC50, concentration required to inhibit virus-induced CPE by 50% ([1]; SRB, 2 days, listed as apigenin): less than 12 μg/mL | CC50 at 48 h [2]: > 50 µg/mL

O.Oc1cc(O)c2c(c1)O[C@H](c1ccc(O)c(O)c1)[C@@H](O)C2 [Catechin]
TI, therapeutic index = CC50/IC50 [1]: >9.0 | IC50, concentration required to inhibit virus-induced CPE by 50% ([1]; SRB, 2 days): 11.1 ± 7.1 µg/mL | IC50, concentration required to inhibit virus-induced CPE by 50% ([1]; SRB, 2 days, listed as catechin): less than 12 μg/mL | CC50, concentration required to reduce cell growth by 50% ([3]; 48 h): >100 µg/mL

O=c1ccc2ccccc2o1 [Coumarin]
TI, therapeutic index = CC50/IC50 [1]: 4.8

O=c1cc(-c2ccc(O)c(O)c2)oc2cc(O)cc(O)c12 [Luteolin]
IC50, concentration required to inhibit virus-induced CPE by 50% ([1]; SRB, 2 days): 0.2 ± 0.2 µg/mL (≈ 0.699 µM) | IC50, concentration required to inhibit virus-induced CPE by 50% ([1]; SRB, 2 days, listed as luteolin): less than 12 μg/mL | CC50 at 48 h [2]: 6.7 µg/mL (≈ 23.4 µM)

C[C@@H]1O[C@@H](Oc2cc(O)c3c(=O)c(O)c(-c4ccc(O)c(O)c4)oc3c2)[C@H](O)[C@H](O)[C@H]1O [Q7R, quercetin 7-rhamnoside]
Inhibition rate (time of addition) ([4]; 10 μg/mL added at 0, 1, 2 and 4 h after virus inoculation, SRB after 2 days): higher than 85% | Intensity of the RT-PCR product band of PEDV [5]: decreased the intensity of the product band of PEDV at 24 and 48 h after infection | IC50 ([6]; TGEV in ST cells): 63.31 ± 1.07 µg/mL (≈ 141 µM) | TI, therapeutic index = CC50/IC50 ([6]; TGEV in ST cells): >1.58 | TI, therapeutic index = CC50/IC50 [1]: 7142 and > 7142.86 | IC50, concentration required to inhibit virus-induced CPE by 50% ([1]; SRB, 2 days): 0.014 ± 0.005 µg/mL (≈ 0.0312 µM) | TI, therapeutic index = CC50/IC50 ([1]; listed as Quercetin 7-rhanmoside): >7142.86 | CC50 [7]: >100 µg/mL | Cytotoxicity [7]: did not exhibit any cytotoxicity at the highest concentrations tested | IC50 ([8]; PRCV in ST cells): 59.76 ± 5.70 µg/mL (≈ 133 µM) | TI, therapeutic index = CC50/IC50 ([8]; PRCV in ST cells): >1.67 | CC50, concentration required to reduce cell growth by 50% ([3]; 48 h): >100 µg/mL

O=c1c(O)c(-c2ccc(O)c(O)c2)oc2cc(O)cc(O)c12 [Quercetin]
TI, therapeutic index = CC50/IC50 [1]: 214.8 | CC50 at 48 h [2]: 365 µg/mL (≈ 1210 µM)

NC(=O)c1ncn([C@@H]2O[C@H](CO)[C@@H](O)[C@H]2O)n1 [Ribavirin]
inhibition at 10 µg/mL ([4]; Porcine epidemic diarrhea virus, Vero, read-out: Inhibition rate (time of addition)): < 50% | Intensity of the RT-PCR product band of PEDV [5]: did not decrease the intensity of the product band of PEDV at 48 h after infection | IC50 ([6]; Alphacoronavirus 1): 55.1 ± 0.8 µg/mL (≈ 226 µM) | TI, therapeutic index = CC50/IC50 [1]: 103.2 | CC50 at 48 h [9]: > 100 µg/mL | Cytotoxicity [7]: did not exhibit any cytotoxicity at the highest concentrations tested | IC50 ([8]; Alphacoronavirus 1): 61.6 ± 1.91 µg/mL (≈ 252 µM) | TI, therapeutic index = CC50/IC50 ([8]; PRCV in ST cells): >1.62 | CC50 at 48 h [2]: 423 µg/mL (≈ 1730 µM)

Interferon-α
TI, therapeutic index = CC50/IC50 [1]: >192.3 | IC50, concentration required to inhibit virus-induced CPE by 50% ([1]; interferon-α in units): 0.52 ± 0.5 unit | IC50, concentration required to inhibit virus-induced CPE by 50% [1, 10]: 0.52 unit | TI, therapeutic index = CC50/IC50 ([1]; listed as interferon-α): > 192.3 | CC50, concentration required to reduce cell growth by 50% ([3]; interferon-α in units): >100 unit | CC50, concentration required to reduce cell growth by 50% [3, 10]: > 100 unit

Tannic acid
TI, therapeutic index = CC50/IC50 [1]: 9.2
